Results on five compounds are retold here after ChEMBL document CHEMBL3526093, “Oxidative ipso substitution of 2,4-difluoro-benzylphthalazines: identification of a rare stable quinone methide and subsequent GSH conjugate” (Drug Metab Dispos, 2012).

The nature of data set [1]: Half life under physiological conditions. The data set is classed as ADME.
The nature of data set [2]: Retention time of the compound by LC/MS method. The data set is classed as physicochemical. The essentials: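 Reversed-phase C18 column (2.1 × 150 mm), 20 µl injection, 0.25 ml/min. A: 10 mM ammonium formate/0.1% formic acid in water. B: acetonitrile/0.1% formic acid. Gradient held at 10% B for 5 min, then to 90% B over 24 min, back to 10% B over 2 min, held 3 min (35 min run). Positive-ion electrospray detection.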

The target of data set [3] is Cytochrome P450 2D6 (Homo sapiens, UniProt P10635). Put plainly: Drug metabolism assessed as human CYP2D6-mediated quinone methide metabolite formation at 10 uM by LC/MS method. The note with it: recombinant enzyme. The data set is classed as ADME. The essentials:
(§1)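 Recombinant human P450 Supersomes (100 pmol/ml enzyme) in 0.1 M KH2PO4 pH 7.4 with 5 mM MgCl2 and substrate, prewarmed 2 min at 37°C. NADPH (2 mM) started the reaction, with GSH (5 mM) added 3 min later. Controls lacked GSH or NADPH. Aliquots at 0, 0.5 and 1 h were stopped in ice-cold acetonitrile, spun, and supernatants run on LC/MSn.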

Data set [4] deals with T1, Cytochrome P450 3A4 (Homo sapiens, UniProt P08684). Put plainly: Drug metabolism assessed as human CYP3A4-mediated quinone methide metabolite formation at 10 uM by LC/MS method. The data set is classed as ADME. Conditions: recombinant enzyme. A digest of the protocol: as §1
In data set [5] the target is T2, Cytochrome P450 1A2 (Homo sapiens, UniProt P05177).
T2 sequence (P05177 whole entry): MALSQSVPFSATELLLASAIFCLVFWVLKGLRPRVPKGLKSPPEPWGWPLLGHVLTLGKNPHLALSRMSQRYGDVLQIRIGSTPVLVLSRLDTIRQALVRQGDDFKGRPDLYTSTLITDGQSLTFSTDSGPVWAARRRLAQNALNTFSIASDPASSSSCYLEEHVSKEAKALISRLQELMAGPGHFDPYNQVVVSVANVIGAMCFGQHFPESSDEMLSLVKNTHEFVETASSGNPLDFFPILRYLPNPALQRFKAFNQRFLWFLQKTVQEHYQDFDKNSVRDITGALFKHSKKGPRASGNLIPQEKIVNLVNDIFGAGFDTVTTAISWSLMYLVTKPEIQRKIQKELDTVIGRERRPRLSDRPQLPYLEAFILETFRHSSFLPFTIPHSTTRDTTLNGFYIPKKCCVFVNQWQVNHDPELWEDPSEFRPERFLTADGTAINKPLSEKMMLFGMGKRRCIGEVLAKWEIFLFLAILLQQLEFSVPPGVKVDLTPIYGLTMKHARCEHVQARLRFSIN
The data set can be described thus: Drug metabolism assessed as human CYP1A2-mediated quinone methide metabolite formation at 10 uM by LC/MS method. The data set is classed as ADME. Conditions: recombinant enzyme. The essentials: as §1

In data set [6] the target is Cytochrome P450 2E1 (Homo sapiens, UniProt P05181). The data set can be described thus: Drug metabolism assessed as human CYP2E1-mediated quinone methide metabolite formation at 10 uM by LC/MS method. The note with it: recombinant enzyme. The data set is classed as ADME. A digest of the protocol:
as §1

The target of data set [7] is Cytochrome P450 2C9 (Homo sapiens, UniProt P11712). Put plainly: Drug metabolism assessed as human CYP2C9-mediated quinone methide metabolite formation at 10 uM by LC/MS method. The data set is classed as ADME. Conditions: recombinant enzyme. The essentials: as §1
Data set [8] concerns the target Cytochrome P450 2C19 (Homo sapiens, UniProt P33261). Put plainly: Drug metabolism assessed as human CYP2C19-mediated quinone methide metabolite formation at 10 uM by LC/MS method. The data set is classed as ADME. Conditions: recombinant enzyme. A digest of the protocol:
as §1

The test system of data set [9] is Liver microsome. Put plainly: Drug metabolism in human liver microsomes assessed as quinone methide metabolite formation at 10 uM by LC/MS method. The data set is classed as ADME. A digest of the protocol:
(§2)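 Pooled human liver microsomes (1 mg/ml protein) in 0.1 M KH2PO4 pH 7.4 with 5 mM MgCl2 and substrate, prewarmed 2 min at 37°C with shaking. Started with 2 mM NADPH, then 5 mM GSH added 3 min later. Controls omitted GSH or NADPH. Samples at 0, 0.5 and 1 h quenched in ice-cold acetonitrile, centrifuged, supernatant analysed by positive-ion ESI LC/MSn.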

The target in data set [10] is T1, Cytochrome P450 3A4. The data set can be described thus: Drug metabolism assessed as human CYP3A4-mediated compound formation using 10 uM [2-(6-(4-(4-(2,4-difluorobenzyl)phthalazin-1-yl)piperazin-1-yl)pyridin-3-yl)propan-2-ol] by LC/MS method. The data set is classed as ADME. Conditions: recombinant enzyme. A digest of the protocol: as §1
The test system of data set [11] is Liver microsome. Put plainly: Drug level in human liver microsomes treated with 10 uM [2-(6-(4-(4-(2,4-difluorobenzyl)phthalazin-1-yl)piperazin-1-yl)pyridin-3-yl)propan-2-ol] by LC/MS method. The data set is classed as ADME. The essentials: as §2

T1 sequence (P08684 whole entry): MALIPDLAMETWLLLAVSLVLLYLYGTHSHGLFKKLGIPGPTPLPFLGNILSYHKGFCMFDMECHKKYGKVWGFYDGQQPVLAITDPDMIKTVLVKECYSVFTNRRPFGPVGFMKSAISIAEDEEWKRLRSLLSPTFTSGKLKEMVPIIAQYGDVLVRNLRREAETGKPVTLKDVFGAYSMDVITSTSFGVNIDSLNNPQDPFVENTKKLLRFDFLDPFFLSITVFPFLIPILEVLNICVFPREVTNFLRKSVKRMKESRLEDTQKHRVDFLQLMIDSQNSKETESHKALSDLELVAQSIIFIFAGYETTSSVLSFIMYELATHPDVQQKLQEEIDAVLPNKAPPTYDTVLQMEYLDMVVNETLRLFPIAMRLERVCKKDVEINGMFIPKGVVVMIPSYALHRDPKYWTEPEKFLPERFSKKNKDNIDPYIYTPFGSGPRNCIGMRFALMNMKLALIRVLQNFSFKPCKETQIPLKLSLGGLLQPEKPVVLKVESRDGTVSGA
Cytochrome P450 2E1, sequence (P05181 whole entry): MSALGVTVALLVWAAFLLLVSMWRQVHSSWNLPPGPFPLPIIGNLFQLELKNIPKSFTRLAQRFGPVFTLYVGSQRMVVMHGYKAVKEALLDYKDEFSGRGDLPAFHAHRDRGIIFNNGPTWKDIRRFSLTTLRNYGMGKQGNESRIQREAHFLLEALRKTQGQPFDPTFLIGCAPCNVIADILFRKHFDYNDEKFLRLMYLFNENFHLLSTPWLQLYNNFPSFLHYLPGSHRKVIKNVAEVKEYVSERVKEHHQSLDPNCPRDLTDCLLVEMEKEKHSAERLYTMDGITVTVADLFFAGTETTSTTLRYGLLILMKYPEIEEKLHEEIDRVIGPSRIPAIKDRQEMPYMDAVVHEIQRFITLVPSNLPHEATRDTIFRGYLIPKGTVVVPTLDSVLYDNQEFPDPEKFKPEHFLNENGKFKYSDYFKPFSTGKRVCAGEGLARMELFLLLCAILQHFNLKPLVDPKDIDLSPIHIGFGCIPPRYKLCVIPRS
Cytochrome P450 2C19, sequence (P33261 whole entry): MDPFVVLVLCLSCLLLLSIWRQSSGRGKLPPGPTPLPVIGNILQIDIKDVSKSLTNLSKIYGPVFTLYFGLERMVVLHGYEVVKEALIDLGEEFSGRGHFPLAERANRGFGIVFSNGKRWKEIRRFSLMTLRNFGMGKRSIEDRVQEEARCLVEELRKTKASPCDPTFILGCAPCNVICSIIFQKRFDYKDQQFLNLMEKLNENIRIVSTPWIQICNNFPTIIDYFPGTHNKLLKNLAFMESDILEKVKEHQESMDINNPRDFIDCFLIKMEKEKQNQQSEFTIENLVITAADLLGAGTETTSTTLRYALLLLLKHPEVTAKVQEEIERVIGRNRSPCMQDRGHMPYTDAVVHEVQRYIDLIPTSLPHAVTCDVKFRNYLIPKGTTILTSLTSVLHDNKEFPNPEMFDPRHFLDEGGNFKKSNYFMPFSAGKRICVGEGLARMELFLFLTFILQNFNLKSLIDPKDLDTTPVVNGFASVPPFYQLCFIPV
Cytochrome P450 2D6, sequence (P10635 whole entry): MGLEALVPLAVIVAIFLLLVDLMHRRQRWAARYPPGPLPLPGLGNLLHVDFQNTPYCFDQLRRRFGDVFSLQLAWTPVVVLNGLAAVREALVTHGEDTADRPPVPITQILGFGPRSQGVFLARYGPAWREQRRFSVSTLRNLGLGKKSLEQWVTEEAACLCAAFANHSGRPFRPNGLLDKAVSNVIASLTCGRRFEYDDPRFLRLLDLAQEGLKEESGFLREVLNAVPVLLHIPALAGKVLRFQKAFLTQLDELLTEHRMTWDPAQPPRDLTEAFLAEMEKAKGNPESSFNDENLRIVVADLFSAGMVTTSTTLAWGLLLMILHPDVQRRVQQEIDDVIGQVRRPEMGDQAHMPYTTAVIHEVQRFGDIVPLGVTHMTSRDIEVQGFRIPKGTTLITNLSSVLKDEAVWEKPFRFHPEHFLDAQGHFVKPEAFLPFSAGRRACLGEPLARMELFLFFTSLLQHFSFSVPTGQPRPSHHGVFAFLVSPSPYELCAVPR
Cytochrome P450 2C9, sequence (P11712 whole entry): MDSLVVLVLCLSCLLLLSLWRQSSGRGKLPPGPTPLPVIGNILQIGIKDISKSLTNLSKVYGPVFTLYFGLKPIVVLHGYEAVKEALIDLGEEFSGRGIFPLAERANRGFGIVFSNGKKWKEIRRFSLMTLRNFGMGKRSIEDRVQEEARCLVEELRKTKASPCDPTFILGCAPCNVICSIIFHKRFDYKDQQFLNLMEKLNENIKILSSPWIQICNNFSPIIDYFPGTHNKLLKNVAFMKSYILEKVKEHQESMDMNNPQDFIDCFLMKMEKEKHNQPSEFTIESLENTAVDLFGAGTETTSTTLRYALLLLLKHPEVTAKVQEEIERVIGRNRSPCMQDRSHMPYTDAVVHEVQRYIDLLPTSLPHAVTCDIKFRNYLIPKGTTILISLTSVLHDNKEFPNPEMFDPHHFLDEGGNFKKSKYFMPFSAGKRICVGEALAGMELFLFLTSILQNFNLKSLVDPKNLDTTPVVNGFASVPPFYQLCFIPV

`C/C=C(/C(=C1C=CC(=O)C=C1)c1ccc(OCCN(C)C)cc1)c1ccccc1`: the half-life in [1] is 3 h.
On the same count and under the same terms, for `C/C=C(/C(=C1C=CC(=O)C=C1)c1ccccc1)c1ccccc1` the value was 4 h.
The compound `CC(C)(O)c1ccc(N2CCN(c3nnc(Cc4ccc(F)cc4F)c4ccccc34)CC2)nc1` registered a Retention_time in data set [2] of 14.8 min. Moreover, the Drug metabolism entry was “metabolite_not_detected” in data set [3]; “metabolite_detected” in [4]; “metabolite_not_detected” in [5]; “metabolite_not_detected” in data set [6]; “metabolite_not_detected” in data set [7]; “metabolite_not_detected” in [8]. The Drug metabolism result in data set [9] is “metabolite_detected”.
For `CC(C)(O)c1ccc(N2CCN(c3nnc(/C=C4\C=CC(=O)C=C4F)c4ccccc34)CC2)nc1`, in [2], the Retention_time came out at 17.46 min. Further, the Drug metabolism result in data set [10] and in data set [11] was “metabolite_detected” throughout.
In the case of `CC(C)(O)c1ccc(N2CCN(c3nnc(Cc4cc(SC[C@H](NC(=O)CC[C@H](N)C(=O)O)C(=O)NCC(=O)O)c(O)cc4F)c4ccccc34)CC2)nc1`, the Retention_time in [2] came to 9.92 min. Moreover, the Drug metabolism result in [10] and in data set [11] was “metabolite_detected” throughout.
